According to publication PMC4467529 (Bioorganic & medicinal chemistry, 2015):
“Also recorded” adds a separate entry of the source.

Assays:
[1] = In vitro cytotoxicity, Neutral Red assay; type: cell-based; conditions: human, KB oral epidermal carcinoma cells
Outline: (§1)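 Cells grown in RPMI-1640 with 10% bovine calf serum and amikacin (60 mg/L), 37°C, 5% CO₂, 95% humidity. Seeded at 25,000 cells/well, grown 24 h. Test samples diluted in serum-free medium, exposure 48 h. Viable cells counted by Neutral Red uptake; % viability loss against vehicle control. IC50 from dose curves, triplicate, means reported.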

[2] = In vitro cytotoxicity, Neutral Red assay; type: cell-based; conditions: African green monkey, Vero cells (kidney fibroblasts)
Outline: (§2)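 Cells were kept in RPMI-1640 with 10% bovine calf serum and amikacin 60 mg/L at 37 °C, 5% CO₂. They were seeded at 25,000 cells/well and grown 24 h, then exposed 48 h to test compound diluted in serum-free medium, tested up to 25 μg/ml. Viability was read by Neutral Red, as % decrease versus vehicle. IC50 came from dose curves, in triplicate, with doxorubicin as reference.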

[3] = In vitro cytotoxicity, Neutral Red assay; type: cell-based; conditions: human, BT-549 breast ductal carcinoma cells
Outline: as §2

[4] = In vitro cytotoxicity, Neutral Red assay; type: cell-based; conditions: pig, LLC-PK11 pig kidney epithelial cells
Outline: as §2

[5] = In vitro cytotoxicity, Neutral Red assay; type: cell-based; conditions: human, SK-MEL malignant melanoma cells
Outline: as §2

[6] = In vitro cytotoxicity, Neutral Red assay; type: cell-based; conditions: human, SK-OV-3 ovary carcinoma cells
Outline: as §1

[7] = system: NF-κB; type: cell-based, human; conditions: for IC50: Homo sapiens, SW1353, read-out: NF-κB IC50; for NF-κB inhibitory activity (in words): PMA-induced SW1353 cells
Outline: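 SW1353 cells were grown in DMEM/F12 with 10% FBS and electroporated with an NF-κB luciferase plasmid (50 μg/mL; 160 V, one 70-ms pulse). They were plated at 1.25 × 10⁵ cells/well for 24 h. […] Parthenolide was the reference; Sp-1 served as control factor.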

[8] = system: rat paw edema; assay: Carrageenan-induced rat paw edema assay; type: in vivo
Outline: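 Adult albino rats of both sexes (120–150 g), pre-hydrated with 3 ml water by gavage, in groups of five. Test compound or ketorolac tromethamine was suspended in distilled water with a few drops of Tween 80 and given i.p. 1 h before 1% carrageenan s.c. into the right hind subplantar paw. Controls got saline/Tween 80.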

| Compound | IC50 at 48 h [1] [µg/mL] | IC50 at 48 h [2] [µg/mL] | IC50 at 48 h [3] [µg/mL] | IC50 at 48 h [4] [µg/mL] | IC50 at 48 h [5] [µg/mL] | IC50 at 48 h [6] [µg/mL] | IC50 [7] [µg/mL] | NF-κB inhibitory activity (in words) [7] | in vivo anti-inflammatory activity (in words) ([8]; rat paw edema, compared to ketorolac) | Edema thickness ±SEM, 1h ([8]; rat, 30 mg/kg intraperitoneally, 1h after induction) | Edema thickness ±SEM, 2h ([8]; rat, 30 mg/kg intraperitoneally, 2h after induction) | Edema thickness ±SEM, 3h ([8]; rat, 30 mg/kg intraperitoneally, 3h after induction) | Edema thickness ±SEM, 4h ([8]; rat, 30 mg/kg intraperitoneally, 4h after induction) |
| --- | --- | --- | --- | --- | --- | --- | --- | --- | --- | --- | --- | --- | --- |
| O=c1oc2ccccc2n1CCCN1CCN(CCCn2c(=O)oc3ccccc32)CC1 [Compound 3c, 3,3′-(piperazine-1,4-diylbis(propane-3,1-diyl))bis(benzo[d]oxazol-2(3H)-one)] | > 25 | > 25 | > 25 | > 25 | > 25 | > 25 | – | – | – | – | – | – | – |
| O=c1sc2ccccc2n1CCN1CCN(CCn2c(=O)sc3ccccc32)CC1 [Compound 3b, 3,3′-(2,2′-(piperazine-1,4-diyl)bis(ethane-2,1-diyl))dibenzo[d]thaizol-2(3H)-one] | > 25 | > 25 | > 25 | > 25 | > 25 | > 25 | > 25 | – | – | – | – | – | – |
| O=c1oc2ccccc2n1CCCCN1CCN(CCn2c(=O)oc3ccccc32)CC1 [Compound 5c, 3-(2-(4-(4-(2-oxobenzo[d]oxazol-3(2H)-yl)butyl)piperazin-1-yl)ethyl)benzo[d]oxazol-2(3H)-one] | > 25 | > 25 | > 25 | > 25 | > 25 | > 25 | > 25 | – | – | – | – | – | – |
| O=c1sc2ccccc2n1CCCCN1CCN(CCn2c(=O)sc3ccccc32)CC1 [Compound 5d, 3-(2-(4-(4-(2-oxobenzo[d]thiazol-3(2H)-yl)butyl)piperazin-1-yl)ethyl)benzo[d]thiazol-2(3H)-one] | > 25 | > 25 | > 25 | > 25 | > 25 | > 25 | > 25 | – | – | – | – | – | – |
| O=c1sc2ccccc2n1CCCN1CCN(CCn2c(=O)sc3ccccc32)CC1 [Compound 5b, 3-(3-(4-(2-(2-oxobenzo[d]thiazol-3(2H)-yl)ethyl)piperazin-1-yl)propyl)benzo[d]thiazol-2(3H)-one] | > 25 | > 25 | > 25 | – | > 25 | > 25 | > 25 | – | – | – | – | – | – |
| O=c1oc2ccccc2n1CCCCCN1CCN(CCCCn2c(=O)oc3ccccc32)CC1 [Compound 5o, 3-(5-(4-(4-(2-oxobenzo[d]oxazol-3(2H)-yl)butyl)piperazin-1-yl)pentyl)benzo[d]oxazol-2(3H)-one] | > 25 | – | > 25 | > 25 | > 25 | > 25 | > 25 | – | – | – | – | – | – |
| O=c1oc2ccccc2n1CCCCCCN1CCN(CCCn2c(=O)oc3ccccc32)CC1 [Compound 5m, 3-(3-(4-(6-(2-oxobenzo[d]oxazol-3(2H)-yl)hexyl)piperazin-1-yl)propyl)benzo[d]oxazol-2(3H)-one] | > 25 | > 25 | > 25 | > 25 | > 25 | > 25 | > 25 | – | – | – | – | – | – |
| O=c1oc2ccccc2n1CCCN1CCN(CCn2c(=O)oc3ccccc32)CC1 [Compound 5a, 3-(3-(4-(2-(2-oxobenzo[d]oxazol-3(2H)-yl)ethyl)piperazin-1-yl)propyl)benzo[d]oxazol-2(3H)-one] | > 25 | > 25 | > 25 | > 25 | > 25 | > 25 | > 25 | – | – | – | – | – | – |
| O=c1oc2ccccc2n1CCCCCCN1CCN(CCCCn2c(=O)oc3ccccc32)CC1 [Compound 5q, 3-(6-(4-(4-(2-oxobenzo[d]oxazol-3(2H)-yl)butyl)piperazin-1-yl)hexyl)benzo[d]oxazol-2(3H)-one] | > 25 | > 25 | > 25 | > 25 | > 25 | > 25 | – | – | – | – | – | – | – |
| O=c1oc2ccccc2n1CCCCCN1CCN(CCn2c(=O)oc3ccccc32)CC1 [Compound 5e, 3-(5-(4-(2-(2-oxobenzo[d]oxazol-3(2H)-yl)ethyl)piperazin-1-yl)pentyl)benzo[d]oxazol-2(3H)-one] | > 25 | > 25 | > 25 | > 25 | > 25 | > 25 | – | – | – | – | – | – | – |
| O=c1sc2ccccc2n1CCCCN1CCN(CCCn2c(=O)sc3ccccc32)CC1 [Compound 5j, 3-(3-(4-(4-(2-oxobenzo[d]thiazol-3(2H)-yl)butyl)piperazin-1-yl)propyl)benzo[d]thiazol-2(3H)-one] | – | – | – | – | – | – | – | moderately active | – | – | – | – | – |
| O=c1sc2ccccc2n1CCCN1CCN(CCCn2c(=O)sc3ccccc32)CC1 [Compound 3d, 3,3′-(piperazine-1,4-diylbis(propane-3,1-diyl))bis(benzo[d]thiazol-2(3H)-one)] | > 25 | > 25 | > 25 | – | > 25 | > 25 | > 25 | – | – | – | – | – | – |
| O=c1oc2ccccc2n1CCCCCCN1CCN(CCCCCCn2c(=O)oc3ccccc32)CC1 [Compound 3i, 3,3′-(piperazine-1,4-diylbis(hexane-6,1-diyl))bis(benzo[d]oxazol-2(3H)-one)] | > 25 | > 25 | – | > 25 | – | > 25 | > 25 | devoid of any activity | – | – | – | – | – |
| O=c1oc2ccccc2n1CCN1CCN(CCn2c(=O)oc3ccccc32)CC1 [Compound 3a, 3,3′-(piperazine-1,4-diylbis(ethane-2,1-diyl))bis(benzo[d]oxazol-2(3H)-one)] | > 25 | > 25 | > 25 | > 25 | > 25 | > 25 | > 25 | – | – | – | – | – | – |
| c1ccc2sc(SCCCCN3CCN(CCCCSc4nc5ccccc5s4)CC3)nc2c1 [Compound 8b, 1,4-bis(4-(benzo[d]thiazol-2-ylthio)butyl)piperazine] | – | > 25 | > 25 | > 25 | – | > 25 | – | – | significant anti-inflammatory and analgesic activity; also recorded: most active dimer; also recorded: promising in vivo activity which was comparable to indomethacin and ketorolac | 56.48 ± 2.14 ×10^−2 mm | 55.6 ± 2.09 ×10^−2 mm | 61.32 ± 1.67 ×10^−2 mm | 103.54 ± 1.77 ×10^−2 mm |
| O=c1sc2ccccc2n1CCCCCCN1CCN(CCn2c(=O)sc3ccccc32)CC1 [Compound 5h, 3-(6-(4-(2-(2-oxobenzo[d]thiazol-3(2H)-yl)ethyl)piperazin-1-yl)hexyl)benzo[d]thiazol-2(3H)-one] | – | – | – | – | – | – | – | moderately active | – | – | – | – | – |
| O=c1oc2ccccc2n1CCCCCN1CCN(CCCCCn2c(=O)oc3ccccc32)CC1 [Compound 3g, 3,3′-(piperazine-1,4-diylbis(pentane-5,1-diyl))bis(benzo[d]oxazol-2(3H)-one)] | > 25 | – | > 25 | > 25 | > 25 | > 25 | – | – | – | – | – | – | – |
| O=c1sc2ccccc2n1CCCCCCN1CCN(CCCn2c(=O)sc3ccccc32)CC1 [Compound 5n, 3-(3-(4-(6-(2-oxobenzo[d]thiazol-3(2H)-yl)hexyl)piperazin-1-yl)propyl)benzo[d]thiazol-2(3H)-one] | > 25 | > 25 | – | > 25 | – | > 25 | – | moderately active | – | – | – | – | – |
